Assay [1] is described as follows: Antibiotic activity against Micrococcus luteus (ATCC 9341 strain). The class given is functional. A digest of the protocol: (§1)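 Peptides at 0.3 mM incubated with purified IPNS in Tris-HCl pH 8.0 containing KCl, MgSO4, FeSO4, ascorbate and DTT, at 25 °C for 2–20 min in quadruplicate, then stopped with ethanol. Samples with and without penicillinase went into wells on M. luteus ATCC 9341 lawns, incubated overnight at 37 °C, and inhibition zones were read. Peptides giving no product were retested for 1 h at 3 mM.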

Assay [2] deals with T1, Isopenicillin N synthase (Penicillium chrysogenum) (UniProt P08703).
T1 sequence (whole entry): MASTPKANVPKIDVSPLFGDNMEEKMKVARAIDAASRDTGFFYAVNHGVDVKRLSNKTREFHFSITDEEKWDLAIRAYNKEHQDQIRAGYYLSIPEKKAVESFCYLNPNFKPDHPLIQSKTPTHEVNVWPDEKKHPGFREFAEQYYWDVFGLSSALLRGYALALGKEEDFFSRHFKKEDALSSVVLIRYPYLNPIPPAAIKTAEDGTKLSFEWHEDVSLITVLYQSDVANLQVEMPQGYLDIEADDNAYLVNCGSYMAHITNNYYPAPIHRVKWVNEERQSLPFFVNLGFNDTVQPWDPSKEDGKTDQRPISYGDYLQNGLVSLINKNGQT
Description: Anti-micrococcus luteus activity was tested for inhibition of isopenicillin N synthetase. As to conditions: Penicillium chrysogenum (Penicillium notatum). A digest of the protocol: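 Peptide added at a known amount to a standard IPNS reaction mixture with ACV as substrate before starting the reaction with enzyme. Applied to peptides not converted to an anti-M. luteus product. Percent inhibition derived from the ratio of reaction rates with and without the peptide.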

In a further assay the test system is Micrococcus luteus. Description: In vitro antibiotic activity against Micrococcus luteus(ATCC 9341 stain). It counts as functional, organism-based. A digest of the protocol: as §1

Turning to `N[C@@H](CCCC(=O)NC(CSSCC(NC(=O)CCC[C@H](N)C(=O)O)C(=O)N[C@H](CC1CNc2ccccc21)C(=O)O)C(=O)N[C@H](CC1CNc2ccccc21)C(=O)O)C(=O)O` (stereo partly drawn), the Antibiotic activity result in assay [1] is “No activity”.

In the case of `CS(=O)(=O)C[C@@H](NC(=O)C(CSSCC(NC(=O)CCC[C@H](N)C(=O)O)C(=O)N[C@H](CS(C)(=O)=O)C(=O)O)NC(=O)CCC[C@H](N)C(=O)O)C(=O)O` (stereo partly drawn), in assay [1], the Antibiotic activity entry is “No activity”. On to `CC(C)C(NC(=O)C(CS)NC(=O)CCC[C@H](N)C(=O)O)S(=O)(=O)O` (stereo partly drawn), for which the Antibiotic activity result in assay [1] is “No activity”.

For the compound `C=C(NC(=O)CCC[C@H](N)C(=O)O)C(=O)N[C@H](COCc1ccccc1)C(=O)O`, the Activity result in assay [2] was “No activity”. For the same compound, in assay [1], the Antibiotic activity entry is “No activity”. Consider `CC(C)[C@@H](NC(=O)[C@H](CS)NC(=O)Cc1ccccc1CN)C(=O)O`, for which the Antibiotic activity entry in the assay on Micrococcus luteus was “Yes”. Take `N[C@@H](CCCC(=O)NC(CSSCC(NC(=O)CCC[C@H](N)C(=O)O)C(=O)N[C@H](CC(=O)O)C(=O)O)C(=O)N[C@H](CC(=O)O)C(=O)O)C(=O)O` (stereo partly drawn): the Antibiotic activity entry in assay [1] is “No activity”.

Consider `N[C@@H](CCCC(=O)NC(CSSCC(NC(=O)CCC[C@H](N)C(=O)O)C(=O)N[C@H](CO)C(=O)O)C(=O)N[C@H](CO)C(=O)O)C(=O)O` (stereo partly drawn), for which the Antibiotic activity entry in the assay on Micrococcus luteus is “Yes”. Turning to `CC(C)[C@@H](NC(=O)[C@H](CSSC[C@H](NC(=O)[C@@H]1CCCN1C(=O)CN)C(=O)N[C@@H](C(=O)O)C(C)C)NC(=O)[C@@H]1CCCN1C(=O)CN)C(=O)O`, the Activity entry in assay [2] was “No activity”. The Antibiotic activity result in assay [1] was “No activity”. On to `N[C@@H](CCCC(=O)NC(CSSCC(NC(=O)CCC[C@H](N)C(=O)O)C(=O)N[C@H](Cc1ccccc1)C(=O)O)C(=O)N[C@H](Cc1ccccc1)C(=O)O)C(=O)O` (stereo partly drawn), for which the Antibiotic activity entry in assay [1] was “No activity”. With `N[C@@H](CCCC(=O)NC(CSSCC(NC(=O)CCC[C@H](N)C(=O)O)C(=O)N[C@@H](Cc1cccs1)C(=O)O)C(=O)N[C@@H](Cc1cccs1)C(=O)O)C(=O)O` (stereo partly drawn), in assay [1], the Antibiotic activity entry was “No activity”. Same read-out and setting: the result for `CC(C)=C(NC(=O)C(CS)NC(=O)CCC[C@H](N)C(=O)O)C(=O)O` (stereo partly drawn) reads “No activity”. Regarding `CC(C)[C@@H](NC(=O)[C@H](CSSC[C@H](NC(=O)CCc1cccc(O)c1)C(=O)N[C@@H](C(=O)O)C(C)C)NC(=O)CCc1cccc(O)c1)C(=O)O`, the Activity result in assay [2] is “No activity”. The Antibiotic activity result with Micrococcus luteus is “Yes”. On to `N[C@@H](CCCC(=O)NC(CSSCC(NC(=O)CCC[C@H](N)C(=O)O)C(=O)NC(Cc1cccs1)C(=O)O)C(=O)NC(Cc1cccs1)C(=O)O)C(=O)O` (stereo partly drawn), for which the Antibiotic activity entry in assay [1] is “No activity”. Turning to `CC(C)[C@H](NC(=O)CCC[C@H](N)C(=O)O)C(=O)N[C@@H](C(=O)O)C(C)C`, the Antibiotic activity result in assay [1] was “No activity”. `N[C@@H](CCCC(=O)NC(CSSCC(NC(=O)CCC[C@H](N)C(=O)O)C(=O)N[C@H](COCc1ccccc1)C(=O)O)C(=O)N[C@H](COCc1ccccc1)C(=O)O)C(=O)O` (stereo partly drawn): the Activity result in assay [2] is “No activity”. For the same compound, in assay [1], the Antibiotic activity result is “No activity”. For the compound `CC(Cl)[C@@H](NC(=O)C(CSSCC(NC(=O)CCC[C@H](N)C(=O)O)C(=O)N[C@@H](C(=O)O)C(C)Cl)NC(=O)CCC[C@H](N)C(=O)O)C(=O)O` (stereo partly drawn), the Activity entry in assay [2] is “No activity”. The Antibiotic activity result in assay [1] is “No activity”.

As to `CC(C)[C@@H](NC(=O)[C@H](CSSC[C@H](NC(=O)c1cccc(CC(=O)O)c1)C(=O)N[C@@H](C(=O)O)C(C)C)NC(=O)c1cccc(CC(=O)O)c1)C(=O)O`, the Activity entry in assay [2] was “No activity”. In addition, the Antibiotic activity entry in assay [1] is “No activity”. As to `COCC(COC)[C@H](NC(=O)C(CSSCC(NC(=O)CCC[C@H](N)C(=O)O)C(=O)N[C@H](C(=O)O)C(COC)COC)NC(=O)CCC[C@H](N)C(=O)O)C(=O)O` (stereo partly drawn), in assay [2], the Activity entry is “No activity”. For the same compound, the Antibiotic activity entry in assay [1] was “No activity”. Take `N[C@@H](CCCC(=O)N[C@@H](CSSC[C@H](NC(=O)CCC[C@H](N)C(=O)O)C(=O)N[C@H](COCc1ccccc1)C(=O)O)C(=O)N[C@H](COCc1ccccc1)C(=O)O)C(=O)O`: the Activity result in assay [2] was “No activity”. In assay [1], the Antibiotic activity entry is “No activity”.

For `CC(C)[C@@H](NC(=O)[C@H](CS)NC(=O)CC[C@H](N)C(=O)O)C(=O)O`, in assay [2], the Activity entry is “No activity”. For the same compound, the Antibiotic activity result in assay [1] was “No activity”.

For `NC(=O)C[C@@H](NC(=O)C(CSSCC(NC(=O)CCC[C@H](N)C(=O)O)C(=O)N[C@H](CC(N)=O)C(=O)O)NC(=O)CCC[C@H](N)C(=O)O)C(=O)O` (stereo partly drawn), the Antibiotic activity entry in assay [1] is “No activity”. For the compound `CC(C)[C@@H](NC(=O)[C@H](CSSC[C@H](NC(=O)COc1ccccc1)C(=O)N[C@@H](C(=O)O)C(C)C)NC(=O)COc1ccccc1)C(=O)O`, the Antibiotic activity entry with Micrococcus luteus is “Yes”.

As to `CC(C)[C@@H](NC(=O)[C@H](CCS)NC(=O)CCC[C@H](N)C(=O)O)C(=O)O`, in assay [1], the Antibiotic activity result was “No activity”. Still for that read-out and setting: the result for `C[S+]([O-])C[C@@H](NC(=O)C(CSSCC(NC(=O)CCC[C@H](N)C(=O)O)C(=O)N[C@H](C[S+](C)[O-])C(=O)O)NC(=O)CCC[C@H](N)C(=O)O)C(=O)O` (stereo partly drawn) reads “No activity”. As to `CC(C)[C@@H](NC(=O)[C@H](CSSC[C@H](NC(=O)Cc1ccccc1)C(=O)N[C@@H](C(=O)O)C(C)C)NC(=O)Cc1ccccc1)C(=O)O`, the Antibiotic activity result with Micrococcus luteus was “Yes”. With `N[C@@H](CCCC(=O)NC(CSSCC(NC(=O)CCC[C@H](N)C(=O)O)C(=O)N[C@@H](C(=O)O)C1CCCCC1)C(=O)N[C@@H](C(=O)O)C1CCCCC1)C(=O)O` (stereo partly drawn), the Activity entry in assay [2] is “No activity”. The Antibiotic activity entry in assay [1] was “No activity”. As for `COC(=O)CCCCC(=O)N[C@@H](CSSC[C@H](NC(=O)CCCCC(=O)OC)C(=O)N[C@@H](C(=O)O)C(C)C)C(=O)N[C@@H](C(=O)O)C(C)C`, in the assay with Micrococcus luteus, the Antibiotic activity entry is “Yes”. The same measure, in the same setting: the result for `CC(C)[C@@H](NC(=O)[C@H](CSSC[C@H](NC(=O)Cc1cccc(C(=O)O)c1)C(=O)N[C@@H](C(=O)O)C(C)C)NC(=O)Cc1cccc(C(=O)O)c1)C(=O)O` reads “Yes”. Take `C=CC[C@H](NC(=O)CCC[C@H](N)C(=O)O)C(=O)N[C@@H](C(=O)O)C(C)C`: in assay [2], the Activity entry is “No activity”. The Antibiotic activity entry in assay [1] is “No activity”. With `N[C@@H](CCCC(=O)NC(CSSCC(NC(=O)CCC[C@H](N)C(=O)O)C(=O)N[C@H](Cc1cccs1)C(=O)O)C(=O)N[C@H](Cc1cccs1)C(=O)O)C(=O)O` (stereo partly drawn), the Antibiotic activity result in assay [1] is “No activity”.

Take `CC(C)[C@@H](NC(=O)[C@H](CS)NC(=O)[C@@H](N)CCC(=O)O)C(=O)O`: the Activity entry in assay [2] is “No activity”. Moreover, the Antibiotic activity entry in assay [1] was “No activity”. Consider `CSC[C@@H](NC(=O)C(CSSCC(NC(=O)CCC[C@H](N)C(=O)O)C(=O)N[C@H](CSC)C(=O)O)NC(=O)CCC[C@H](N)C(=O)O)C(=O)O` (stereo partly drawn), for which the Antibiotic activity entry in assay [1] was “No activity”. Regarding `CC(NC(=O)CCC[C@H](N)C(=O)O)C(=O)N[C@@H](C(=O)O)C(C)(C)S` (stereo partly drawn), in assay [2], the Activity entry was “No activity”. For `COCC(COC)[C@@H](NC(=O)C(CSSCC(NC(=O)CCC[C@H](N)C(=O)O)C(=O)N[C@@H](C(=O)O)C(COC)COC)NC(=O)CCC[C@H](N)C(=O)O)C(=O)O` (stereo partly drawn), the Activity entry in assay [2] was “No activity”. For the same compound, the Antibiotic activity entry in assay [1] is “No activity”. As to `CC(C)[C@@H](NC(=O)[C@H](CSSC[C@H](NC(=O)CCCCC(=O)O)C(=O)N[C@@H](C(=O)O)C(C)C)NC(=O)CCCCC(=O)O)C(=O)O`, the Antibiotic activity entry in the assay with Micrococcus luteus is “Yes”. Take `N[C@@H](CCCC(=O)NC(CSSCC(NC(=O)CCC[C@H](N)C(=O)O)C(=O)NC1(C(=O)O)CCCC1)C(=O)NC1(C(=O)O)CCCC1)C(=O)O` (stereo partly drawn): in assay [2], the Activity entry is “No activity”. The Antibiotic activity entry in assay [1] is “No activity”. As to `CC(C)[C@@H](NC(=O)[C@@H]1CSC(C)(C)N1C(=O)CCC[C@H](N)C(=O)O)C(=O)O`, the Activity result in assay [2] was “No activity”. In assay [1], the Antibiotic activity result is “No activity”. Take `CC(C)[C@@H](NC(=O)[C@H](Cc1c[nH]cn1)NC(=O)CCC[C@H](N)C(=O)O)C(=O)O`: in assay [1], the Antibiotic activity result was “No activity”.

The values above are taken from ChEMBL document CHEMBL1126293, “Substrate specificity of isopenicillin N synthase” (J Med Chem, 1992).
